Screening data as filed in PubChem.
Dyrk1A ADPGlo – rat Dyrk1A kinase inhibitors, primary screen, biochemical, single point, plate reader; Dual specificity tyrosine-phosphorylation-regulated kinase 1A (Rattus norvegicus), Q63470; ADP-Glo luminescence, NFATc1 peptide; inhibition, % at 12.5 µM; 0.43% of 310,000 active; AID 504441, 2011; in the data active = inhibition above about 50%;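 note: plate controls were vehicle with enzyme for no effect and no enzyme for full effect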
GSK3beta inhib – human GSK3beta kinase inhibitors, primary screen, biochemical, cell-free homogeneous, HTS; Glycogen synthase kinase-3 beta (Homo sapiens), P49841; GST-GSK3beta kinase, ADP-Glo luminescence, 60 min; stronger effect = lower value; activity score (negative = inhibition), % at 10 µM; 0.038% of 300,000 active;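 active = more than half of replicate wells score below -50%, meaning over 50% inhibition versus plate controls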;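 note: 0% = median DMSO wells and -100% = median GW8510 positive control wells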
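Assay system: GST-fused GSK3beta enzyme, cell-free / Medium: Tris pH 7.5 buffer with MgCl2, DTT, BSA, heparin / Also added: peptide substrate plus 25 µM ATP (final) / Compound: 10 µM single point / Timing: kinase reaction with compound 60 min at room temperature / Detection: ADP-Glo luminescence / Benchmarks: DMSO neutral wells and GW8510 at 20 µM as positive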
GSK3 alpha inh – blockers of GSK3A enzyme activity – biochemical, luminescence, cell-free homogeneous, HTS, primary screen; AID 2650, 2010; 0.1% of 320,000 active; GSK-3 alpha kinase, ADP-Glo luminescence, 60 min; inhibition, % at 10 µM; Glycogen synthase kinase-3 alpha (Homo sapiens), P49840;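 active = more than half of replicates show inhibition above 20%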;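 note: GST-tagged GSK-3 alpha with peptide substrate and 25 µM ATP; 0% = DMSO neutral wells and 100% = GW8510 positive control wells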
STK33 inh – inhibitors of purified STK33 kinase, primary screen, biochemical, ADP-Glo luminescence, homogeneous, cell-free | Serine/threonine-protein kinase 33 (Homo sapiens), Q9BYT3 | MBP phosphorylation | inhibition, % at 10 µM | 0.073% of 320,000 active | AID 2661, 2010;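 active = inhibition at or above 25%, using the most active replicate where run in duplicate; inactive = inhibition below 25%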
CDK5 inh – inhibitors of human CDK5/p35 kinase, primary screen, biochemical, single concentration; Cyclin-dependent kinase 5 (Homo sapiens) + Cyclin-dependent kinase 5 activator 1 (Homo …; Recombinant CDK5/p35, ADP-Glo luminescence, 60 min; inhibition, % at 10 µM; 0.01% of 330,000 active; AID 488839, 2010;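 active = highest replicate inhibition of at least 50% and at least 75% of replicates reaching 50%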;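 note: plate controls were DMSO neutral control for no effect and GW8510 at 10 µM for full effect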
Target sequence (Q00535 whole entry, looked up): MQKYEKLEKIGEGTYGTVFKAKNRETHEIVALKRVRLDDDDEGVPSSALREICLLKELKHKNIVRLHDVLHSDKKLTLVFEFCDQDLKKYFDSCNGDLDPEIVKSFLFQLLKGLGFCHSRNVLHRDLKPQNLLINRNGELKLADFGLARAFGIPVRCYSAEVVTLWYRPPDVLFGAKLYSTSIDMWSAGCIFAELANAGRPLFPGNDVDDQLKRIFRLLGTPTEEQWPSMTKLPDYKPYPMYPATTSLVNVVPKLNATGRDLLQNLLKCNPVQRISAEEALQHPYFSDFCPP
Target sequence (Q15078 whole entry, looked up): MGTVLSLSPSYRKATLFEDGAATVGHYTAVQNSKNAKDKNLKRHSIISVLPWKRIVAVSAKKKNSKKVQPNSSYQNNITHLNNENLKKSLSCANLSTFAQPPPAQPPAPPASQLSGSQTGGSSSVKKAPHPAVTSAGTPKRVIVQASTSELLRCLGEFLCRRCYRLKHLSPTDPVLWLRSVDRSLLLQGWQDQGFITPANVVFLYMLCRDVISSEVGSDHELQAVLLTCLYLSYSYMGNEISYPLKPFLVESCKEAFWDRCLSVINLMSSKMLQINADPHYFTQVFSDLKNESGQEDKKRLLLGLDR
* marks the source's active call; other numbers are inactive results; . = not tested or not shown. This is one part of a sample in which hits are shown more often than they occur.

SMILES	Dyrk1A ADPGlo	GSK3beta inhib	GSK3 alpha inh	STK33 inh	CDK5 inh
O=[N+]([O-])c1c(-c2cn[nH]c2)n[nH]c1-c1cn[nH]c1	-7	-35	67*	13	-1
CCCCNc1nc(N)nc(-c2cc(Cl)ccc2O)n1	5	1	6	2	0
O=C(c1ccc2c3n(nc2c1)-c1ccccc1CO3)N1CCCCC1	44	-19	32	27*	34
O=C1c2ccccc2C(=O)c2c(Nc3ccc(CCO)cc3)ccc(O)c21	5	-1	7	4	-1
CCN(CC)CCCNc1nc(N)c([N+](=O)[O-])c(N2CCCCCC2)n1	11	-16	54*	-1	0
Cn1c(N=Nc2ccccc2)nc2ccccc21	29	-22	27	34*	38
CCOC(=O)N1CCC(C(=O)NNC(=O)c2ccc(Cl)cc2Cl)CC1	-6	.	-1	1	-1
NC(=O)c1sc2nc(-c3ccco3)ccc2c1N	47	-9	13	27*	1
N#CCCn1cc(/C=N/O)c(-c2ccccc2)n1	8	.	11	0	4
NC(=O)N/N=C/c1c(O)ccc2oc3c(c12)CCCC3	15	-6	85*	75*	90*
O=C1CCNc2cc3ccccc3cc21	76*	2	7	2	-2
COc1cc(CC(=O)OCC(=O)c2ccc[nH]2)cc(OC)c1OC	-3	.	-5	0	1
O=C(CSc1nc2[nH]ncc2c(=O)n1-c1ccccc1)NCCc1ccccc1	48	-38	54*	0	-4
CCN1CCN(c2c(C=O)c(Cl)nc3ccc(OC)cc23)CC1	15	-55*	82*	3	1
CCOC(=O)C1(Cc2ccc(Cl)cc2)CCN(C(=O)c2cnc(C)cn2)CC1	-1	4	0	-1	0
COc1cc(/C=N/n2c(-c3ccccc3)n[nH]c2=S)ccc1O	39	1	5	46*	6
O=c1ccc2cc3c([nH]c4ccc(Br)cc43)oc-2c1O	71*	2	12	39*	12
O=C(c1ccc2c3n(nc2c1)-c1ccc(Cl)cc1CO3)N1CCOCC1	6	-1	1	2	2
CC(CC(=O)Nc1ncc([N+](=O)[O-])s1)c1ccccc1 (stereo not drawn)	.	-20	52*	-2	3
CCCC1=C(C(=O)OCC)C(c2sccc2C)n2ncnc2N1 (stereo not drawn)	-3	-34	78*	1	-3
COc1cccc(C2CC(=O)Nc3n[nH]c(-c4ccccc4)c32)c1OC (stereo not drawn)	-4	-23	61*	0	1
Cc1[nH][nH]c(=O)c1N=Nc1ccc(S(N)(=O)=O)cc1	.	-22	59*	3	.
CCOC(=O)c1nn(-c2ccccc2)c2nnc(Cc3ccccc3)c(=O)n12	-1	0	-2	-1	0
Oc1ccc(Br)cc1-c1cc(-c2ccccc2Cl)[nH]n1	-3	1	-1	-2	-1
COc1ccc(Br)cc1C1CC(=O)C(C)C(c2cc(Br)ccc2OC)N1 (stereo not drawn)	4	0	-1	-1	0
SMILES	Dyrk1A ADPGlo	GSK3beta inhib	GSK3 alpha inh	STK33 inh	CDK5 inh
CCOC(=O)C1=C(CN2CCN(C(=O)c3ccco3)CC2)NC(=O)NC1c1ccc(OC)cc1 (stereo not drawn)	1	2	0	-1	0
COc1cc(/C=N/n2c(-c3cc(C)[nH]n3)n[nH]c2=S)ccc1O	11	-2	10	31*	3
CNc1nc(SC)nc2ccsc12	10	0	0	2	2
O=c1[nH]c2c(s1)C(c1ccc(O)cc1)C1C3CCC(C3)C1S2 (stereo not drawn)	6	3	75*	0	-2
Cn1c(=O)c2ccccc2n(Cc2cccc(F)c2)c1=O	.	1	0	0	2
Cc1cc(O)ccc1NS(=O)(=O)c1ccc2c3c(cccc13)C(=O)N2	36	-5	14	41*	0
COc1ccc(S(=O)(=O)N(C)CC(=O)Nc2cccc(C(C)=O)c2)cc1Cl	-4	0	0	-2	0
CCCNC(=O)c1cc(S(=O)(=O)N2CCCCC2)c[nH]1	2	4	-2	-1	-1
CCCN(CCC)CCCNc1ccc2nnc(-c3ccc(F)cc3)n2n1	13	-44	56*	2	0
N/C(=N\OC(=O)c1ccc2c(c1)OCO2)c1cccc([N+](=O)[O-])c1	5	1	0	4	-1
Cc1cc(C=C2C(=O)c3ccccc3C2=O)c(C)n1-c1cccc(C(=O)O)c1	21	-1	-1	43*	2
C/C(=N\O)c1ccc(Cl)c(Cl)c1	.	4	-3	1	.
COc1ccc(C(=O)NNC(=O)c2ccc(F)c(S(=O)(=O)N3CCOCC3)c2)cc1	2	.	3	-1	-4
N#C/C(=C\c1ccc(O)c(Br)c1)C(=O)NCc1ccccc1	86*	-5	13	8	2
CC(=O)C1=C(c2ccc(Br)cc2)C(=O)c2ccccc2C1=O	76*	0	0	0	1
CC(CCc1ccccc1)NC(=O)CCCCCNc1nc(=S)[nH]c2ccccc12 (stereo not drawn)	.	.	-2	1	.
O=C(COc1ccccc1[N+](=O)[O-])Nc1ccc2c(c1)CCC2	.	.	-4	1	0
CCOC(=O)C1CCCN(C(=O)c2cccc(S(=O)(=O)N(C)c3c(C)n(C)n(-c4ccccc4)c3=O)c2)C1 (stereo not drawn)	2	1	0	-1	6
Cc1ccccc1-n1c(C)cc(/C=C2/C(=N)N3C(c4ccccc4)=CSC3=NC2=O)c1C	2	3	-3	-1	1
COc1ccc(NC(=O)C(Sc2nnc3ccccn23)c2ccccc2)cc1Cl (stereo not drawn)	-1	3	0	-2	0
COc1ccc(-c2nc(N)ncc2-c2ccccc2)c(O)c1	-1	4	3	4	1
